Experimental data: ChEMBL document CHEMBL5120856, “New salicylic acid derivatives, double inhibitors of glycolate oxidase and lactate dehydrogenase, as effective agents decreasing oxalate production” (Eur J Med Chem, 2022)
The source made the active and inactive calls. The rule behind the calls is not given here.

Legend:
2-Hydroxyacid oxidase 1 [1] = target: T1, 2-Hydroxyacid oxidase 1 (Mus musculus, UniProt Q9WU19); assay: Inhibition of N-terminal His-tagged mouse recombinant glycolate oxidase expressed in Escherichia coli BL21 (DE3) cells using glycolate as substrate preincubated for 10 mins followed by substrate addition and measured after 10 mins by Amplex red and horseradish peroxidase based fluorescence assay
T1 sequence (Q9WU19 whole entry): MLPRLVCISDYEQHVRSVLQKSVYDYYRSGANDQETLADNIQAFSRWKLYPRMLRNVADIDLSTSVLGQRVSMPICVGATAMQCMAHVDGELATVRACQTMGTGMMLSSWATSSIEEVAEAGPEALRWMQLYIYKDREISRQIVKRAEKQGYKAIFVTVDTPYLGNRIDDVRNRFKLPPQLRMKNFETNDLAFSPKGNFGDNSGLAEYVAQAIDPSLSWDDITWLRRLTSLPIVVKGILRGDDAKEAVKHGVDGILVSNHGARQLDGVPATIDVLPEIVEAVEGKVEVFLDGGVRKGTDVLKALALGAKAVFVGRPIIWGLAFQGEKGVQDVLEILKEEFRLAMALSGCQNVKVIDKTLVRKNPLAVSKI

[2] = target: T2, L-lactate dehydrogenase B chain (Homo sapiens, UniProt P07195); assay: Inhibition of human recombinant LDHB using pyruvate as substrate preincubated for 10 mins followed by substrate addition and measured every 60 sec for 10 mins in the presence of NADH by fluorescence assay
2-Hydroxyacid oxidase 1 [3] = target: T1, 2-Hydroxyacid oxidase 1; assay: Non-competitive mixed inhibition of N-terminal His-tagged mouse recombinant glycolate oxidase expressed in Escherichia coli BL21 (DE3) cells assessed as inhibition constant using varying concentration of glycolate as substrate measured every 60 sec for 15 mins by Amplex red and horseradish peroxidase based fluorescence assay
[4] = target: T2, L-lactate dehydrogenase B chain; assay: Non-competitive inhibition of human recombinant LDHB assessed as inhibition constant using varying concentration of pyruvate as substrate preincubated for 10 mins followed by substrate addition and measured every 60 sec for 10 mins in the presence of NADH by fluorescence assay
[5] = target: T2, L-lactate dehydrogenase B chain; assay: Mixed inhibition of human recombinant LDHB assessed as inhibition constant using varying concentration of pyruvate as substrate preincubated for 10 mins followed by substrate addition and measured every 60 sec for 10 mins in the presence of NADH by fluorescence assay
[6] = target: T3, 2-Hydroxyacid oxidase 1 (Mus musculus) (UniProt Q9WU19); assay: Non-competitive mixed inhibition of N-terminal His-tagged mouse recombinant glycolate oxidase expressed in Escherichia coli BL21 (DE3) cells assessed as decrease in Vmax with increase in apparent Km using glycolate as substrate upto 60 microM
T3 sequence (whole entry): T1 sequence (Q9WU19 whole entry)

Hepatocyte [7] = assay: Cytotoxicity against hyperoxaluric-primary hepatocyte isolated from Hoga1-knockdown PH3 C57BL/6 mouse assessed as cell death at 10 uM by MTS assay; type: toxicity, cell-based; conditions: hepatocytes, Hoga1-knockdown PH3, 10 µM
Method in brief: (§1)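 Primary hepatocytes from Agxt1-/- (PH1, 5 mM glycolate), Grhpr-/- (PH2, 10 mM glycolate) or Hoga1-/- (PH3, 10 mM hydroxyproline) mice, incubated with inhibitor at 10 μM; viability followed through the oxalate assay by MTS tetrazolium method.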

Hepatocyte [8] = assay: Cytotoxicity against hyperoxaluric-primary hepatocyte isolated from Grhpr-knockdown PH2 C57BL/6 mouse assessed as cell death at 10 uM by MTS assay; type: toxicity, cell-based; conditions: hepatocytes, Grhpr-knockdown PH2 (primary hyperoxaluria type 2); method in brief: as §1
Hepatocyte [9] = assay: Cytotoxicity against hyperoxaluric-primary hepatocyte isolated from Agxt1-knockdown PH1 C57BL/6 mouse assessed as cell death at 10 uM by MTS assay; type: toxicity, cell-based; conditions: hepatocytes, Agxt1-knockdown PH1, 10 µM; method in brief: as §1
Hepatocyte [10] = assay: Inhibition of GO/LDHA in hyperoxaluric-primary hepatocyte isolated from Agxt1 knockdown PH1 C57BL/6 mouse assessed as reduction in extracellular oxalate concentration at 10 uM measured at 48 hrs in the presence of glycolate relative to control; type: cell-based; parameters: scale not given: the % may be the effect or the level left
Method in brief: (§2)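 Agxt1-/- mouse primary hepatocytes cultured with 5 mM glycolate, inhibitor at 10 μM; extracellular oxalate measured by colorimetric kit 24 and 48 h after inhibitor addition; relative oxalate = oxalate with inhibitor over oxalate without inhibitor; negative values mean below detection limit; mean of three/four replicates ± SD.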

Hepatocyte [11] = assay: Inhibition of GO/LDHA in hyperoxaluric-primary hepatocyte isolated from Agxt1 knockdown PH1 C57BL/6 mouse assessed as reduction in relative oxalate output at 10 uM measured at 24 hrs in the presence of glycolate relative to control; type: cell-based; parameters: scale not given: the % may be the effect or the level left; method in brief: as §2
Hepatocyte [12] = assay: Inhibition of GO/LDHA in hyperoxaluric-primary hepatocyte isolated from Grhpr-knockdown PH2 C57BL/6 mouse assessed as reduction in relative oxalate output at 10 uM measured at 24 hrs in the presence of glycolate relative to control; type: cell-based; parameters: scale not given: the % may be the effect or the level left
Method in brief: (§3)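 Grhpr-/- mouse primary hepatocytes cultured with 10 mM glycolate, inhibitor at 10 μM; extracellular oxalate determined colorimetrically at 24 and 48 h post-treatment, expressed relative to untreated medium (RO); negative RO means below detection limit; three/four replicates, mean ± SD.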

Hepatocyte [13] = assay: Inhibition of GO/LDHA in hyperoxaluric-primary hepatocyte isolated from Hoga1-knockdown PH3 C57BL/6 mouse assessed as reduction in relative oxalate output at 10 uM measured at 24 hrs in the presence of hydroxyproline relative to control; type: cell-based; parameters: scale not given: the % may be the effect or the level left
Method in brief: (§4)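 Hoga1-/- mouse primary hepatocytes challenged with 10 mM hydroxyproline, inhibitor 10 μM; extracellular oxalate measured by colorimetric kit 24 and 48 h after dosing, given as ratio to oxalate without inhibitor; negative values are below detection limit; mean of three/four replicates ± SD.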

Hepatocyte [14] = assay: Inhibition of GO/LDHA in hyperoxaluric-primary hepatocyte isolated from Grhpr-knockdown PH2 C57BL/6 mouse assessed as reduction in relative oxalate output at 10 uM measured at 48 hrs in the presence of glycolate relative to control; type: cell-based; parameters: scale not given: the % may be the effect or the level left; method in brief: as §3
Hepatocyte [15] = assay: Inhibition of GO/LDHA in hyperoxaluric-primary hepatocyte isolated from Hoga1-knockdown PH3 C57BL/6 mouse assessed as reduction in relative oxalate output at 10 uM measured at 48 hrs in the presence of hydroxyproline relative to control; type: cell-based; parameters: scale not given: the % may be the effect or the level left; method in brief: as §4
[16] = Inhibition of GO/LDHA in hyperoxaluric-primary hepatocyte isolated from Agxt1 knockdown PH1 C57BL/6 mouse measured at 24 hrs in the presence of 5 mM glycolate; type: cell-based
Method in brief: (§5)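 Agxt1-/- hepatocytes with 5 mM glycolate; eight inhibitor concentrations per replicate; extracellular oxalate measured colorimetrically at 24 or 48 h; EC50 as mean of three/four replicates ± SD.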

[17] = Inhibition of GO/LDHA in hyperoxaluric-primary hepatocyte isolated from Grhpr-knockdown PH2 C57BL/6 mouse measured at 24 hrs in the presence of 10 mM glycolate; type: cell-based
Method in brief: (§6)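 Grhpr-/- hepatocytes with 10 mM glycolate; eight inhibitor concentrations per replicate; colorimetric extracellular oxalate at 24 or 48 h; EC50 as mean of three/four replicates ± SD.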

[18] = Inhibition of GO/LDHA in hyperoxaluric-primary hepatocyte isolated from Hoga1-knockdown PH3 C57BL/6 mouse measured at 24 hrs in the presence of hydroxyproline; type: cell-based
Method in brief: (§7)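 Hoga1-/- hepatocytes with 10 mM hydroxyproline; eight inhibitor concentrations per replicate; colorimetric extracellular oxalate at 24 or 48 h; EC50 as mean of three/four replicates ± SD.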

[19] = Inhibition of GO/LDHA in hyperoxaluric-primary hepatocyte isolated from Agxt1 knockdown PH1 C57BL/6 mouse measured at 48 hrs in the presence of 5 mM glycolate; type: cell-based; method in brief: as §5
[20] = Inhibition of GO/LDHA in hyperoxaluric-primary hepatocyte isolated from Grhpr-knockdown PH2 C57BL/6 mouse measured at 48 hrs in the presence of 10 mM glycolate; type: cell-based; method in brief: as §6
[21] = Inhibition of GO/LDHA in hyperoxaluric-primary hepatocyte isolated from Hoga1-knockdown PH3 C57BL/6 mouse measured at 48 hrs in the presence of hydroxyproline; type: cell-based; method in brief: as §7
HEK293 = assay: Cytotoxicity against HEK293 cells assessed as reduction in cell viability upto 50 uM measured after 48 hrs by MTT assay; type: toxicity, cell-based; conditions: human, hek293, 48 h
[22] = In vivo inhibition of GO/LDHA in Agxt1 knockdown PH1 C57BL/6 mouse assessed as decrease in urine oxalate level at 20 mg/kg, po administered for 5 days relative to control; type: functional; parameters: scale not given: the % may be the effect or the level left; conditions: time 5 day
Method in brief: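 Agxt1-/- (PH1) mice, ten males, dosed orally at 20 mg/kg body weight once daily for 5 days. 24-h urine was collected, and oxalate was normalised to creatinine. Urine glycolate was also measured. Values are expressed as % of each animal's own basal pre-treatment excretion, which serves as the control, and are reported as mean ± SE.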

Mus musculus = assay: In vivo inhibition of GO/LDHA in Agxt1 knockdown PH1 C57BL/6 mouse assessed as increase in urine glycolate level at 20 mg/kg, po administered for 5 days relative to control; type: functional, organism-based; conditions: time 5.0 day
Method in brief: (§8)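 Ten male Agxt1-/- mice dosed orally at 20 mg/kg daily for 5 days; 24-h urine oxalate (creatinine-normalized) and glycolate compared with pre-treatment baseline; clinical signs of toxicity monitored; mean ± SE.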

[23] = Toxicity in Agxt1 knockdown PH1 C57BL/6 mouse assessed as tolerance at 20 mg/kg, po administered for 5 days; type: organism-based; conditions: in vivo, pH 1, 20 mg/kg, 120 h, time 5 day; method in brief: as §8
[24] = Toxicity in Agxt1 knockdown PH1 C57BL/6 mouse assessed as clinical signs of toxicity at 20 mg/kg, po administered for 5 days; type: organism-based; conditions: in vivo, pH 1, 20 mg/kg, 120 h, time 5 day; method in brief: as §8

T2 sequence (P07195 whole entry): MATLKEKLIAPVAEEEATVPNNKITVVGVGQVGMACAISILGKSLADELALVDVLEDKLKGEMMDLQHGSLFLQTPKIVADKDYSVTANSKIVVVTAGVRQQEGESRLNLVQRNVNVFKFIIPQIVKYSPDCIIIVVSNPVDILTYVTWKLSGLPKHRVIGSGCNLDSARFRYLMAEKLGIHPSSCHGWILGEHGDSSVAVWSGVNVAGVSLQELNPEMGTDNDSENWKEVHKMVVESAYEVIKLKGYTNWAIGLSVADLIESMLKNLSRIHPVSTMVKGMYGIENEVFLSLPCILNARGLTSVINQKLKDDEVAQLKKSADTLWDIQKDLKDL

Work on `C#CCNCc1ccc(-c2ccc(O)c(C(=O)O)c2)o1.N` yielded an IC50 (2-Hydroxyacid oxidase 1 [1]) of 8.1 µM, an IC50 [2] of 11.8 µM and a Ki (2-Hydroxyacid oxidase 1 [3]) of 10.5 µM. For the same molecule, the Ki [4] was 5.1 µM, the Ki [5] was 2 µM and the inhibition [6] was “Active”. The Activity (Hepatocyte [7]) was “Non-Toxic”, the Activity (Hepatocyte [8]) was “Non-Toxic” and the Activity (Hepatocyte [9]) was “Non-Toxic”. The Activity (Hepatocyte [10]) was 70%, the Activity (Hepatocyte [11]) was 90% and the Activity (Hepatocyte [12]) was 90%. The Activity (Hepatocyte [13]) was 90%, the Activity (Hepatocyte [14]) was 70% and the Activity (Hepatocyte [15]) was 70%. It also gave an EC50 [16] of 4 µM, an EC50 [17] of 1.2 µM and an EC50 [18] of 1.7 µM. It also gave an EC50 [19] of 3.8 µM, an EC50 [20] of 2.7 µM and an EC50 [21] of 1.9 µM. For the same molecule, the Activity (HEK293) was “Non-Toxic”, the Activity [22] was 50% and the Activity (Mus musculus) was “Active”. For the same molecule, the Activity [23] was “Non-Toxic” and the Activity [24] was “Non-Toxic”.
